This is a sample that favours compounds with a hit; in the whole collection about 4.1% have one here.
KCNK9 block = human KCNK9 channel inhibition; 310,000 tested, 1.2% active; B-score at 10 µM; Q9NPC2; HEK293 KCNK9, FluxOR thallium flux fluorescence; active compounds read low;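 active means ratio B-score over 3 SD below the library mean, with starting fluorescence within 5 SD of its mean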;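 further: negative B-score means less thallium flux so channel inhibition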
KCNK3 block = human KCNK3 channel inhibition, primary screen | O14649 | CHO-KCNK3 thallium flux, FluxOR fluorescence; active compounds read low | B-score at 10 µM | 340,000 tested, 0.84% active;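 active means B-score under library mean minus 4 SD, starting fluorescence ratio at most library mean plus 5 SD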;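 further: more negative B-score means stronger inhibition of thallium flux through KCNK3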
Cl transport mod = modulators of human KCC2 chloride dependent transport. Q9H2X9. KCC2 cells, thallium flux FluoZin-2 fluorescence. B-score of Tl+ flux slope (higher = more flux/activation; lower = inhibition) at 10 µM. 190,000 tested, 2.2% active;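 active means thallium flux slope and its plate-corrected score both differing from the plate sample mean at a set confidence after two filtering rounds, in either direction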;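 further: slope of fluorescence scaled to starting intensity during 10 to 20 s after thallium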
hERG rescue = compounds protecting human hERG from proarrhythmic drug block; activation (rescue from dofetilide block), less the hit threshold, % at 10 µM; 310,000 tested, 0.51% active; AID 1511; CHO-hERG, FluxOR thallium flux, dofetilide IC70 present;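 active means activation above the mean of controls blocked by dofetilide plus 5 SD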;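 further: thallium influx through hERG after potassium depolarization seen as dye fluorescence rise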
KCNQ1 pot = potentiates or activates the human KCNQ1 potassium channel; P51787; CHO-K1 KCNQ1, thallium flux FluxOR fluorescence; active compounds read high; B-score at 10 µM; 310,000 tested, 0.35% active; AID 2648;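 active means fluorescence ratio B-score, a plate-corrected score, at least three library SD, with initial intensity B-score within 5 SD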
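assay system = KCNQ1-transfected CHO-K1 cells | medium = assay buffer with matched DMSO | probe or stimulus = depolarizing K+/Tl+ stimulus, K2SO4 and Tl2SO4 each 12.5 mM in 5x stock | dosing = single dose | incubation = dye 90 min, compound 20 min, room temperature | detection = kinetic FluxOR fluorescence, 10 s baseline plus 110 s post-stimulus | evaluation = ratio B score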
KCNQ1 block = human KCNQ1 channel inhibition. P51787. CHO-K1 KCNQ1, FluxOR thallium flux fluorescence; active compounds read high. B-score at 10 µM. 310,000 tested, 1.3% active;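 active means compounds whose thallium flux B-score, printed positive for inhibition, exceeds three library SD while starting fluorescence stays within three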;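 further: channel opened by potassium depolarization with thallium stimulus after 20 min compound exposure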
KCNK9 block conf = confirmation of human KCNK9 potassium channel inhibitors | 4,900 tested, 43% active | inhibition, % at 10 µM | AID 492992 | shares compounds with KCNK9 block | HEK293 KCNK9 cells, FluxOR thallium flux fluorescence;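 active means thallium signal inhibited by more than 5 SD of the compound-free buffer control wells, on both duplicate plates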
Kir21 sel = selectivity of KCNK9 modulators against mouse Kir2.1; shares compounds with KCNK9 block; Kir2.1 cells, FluxOR thallium flux fluorescence; inhibition, % at 10 µM; 4,900 tested, 4% active;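 active means thallium signal drop more than 5 SD beyond the mean of the no-compound control wells, seen in both duplicate plates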;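 further: signal is fluorescence rise after thallium addition divided by baseline fluorescence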
Target sequence (P35561 whole entry, looked up): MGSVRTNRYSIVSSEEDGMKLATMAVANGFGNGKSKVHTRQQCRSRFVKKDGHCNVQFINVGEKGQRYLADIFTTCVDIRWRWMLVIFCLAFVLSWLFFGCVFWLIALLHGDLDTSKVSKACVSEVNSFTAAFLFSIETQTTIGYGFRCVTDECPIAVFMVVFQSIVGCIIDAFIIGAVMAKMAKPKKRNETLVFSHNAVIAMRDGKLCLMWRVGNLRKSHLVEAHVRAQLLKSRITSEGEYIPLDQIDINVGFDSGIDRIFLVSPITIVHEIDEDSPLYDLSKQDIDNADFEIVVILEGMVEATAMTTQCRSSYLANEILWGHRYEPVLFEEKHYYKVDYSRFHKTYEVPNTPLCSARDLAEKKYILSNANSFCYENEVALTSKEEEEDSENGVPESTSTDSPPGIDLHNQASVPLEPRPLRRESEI
KCNK9 uninduced = second check of KCNK9 modulator effects in non-induced HEK293 cells | inhibition, % at 10 µM | 4,900 tested, 40% active | shares compounds with KCNK9 block | FluxOR thallium flux;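 active means thallium signal drop beyond 5 SD of the untreated control mean, on both duplicate plates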
KCNK3 confirm = human KCNK3 channel inhibition, confirmation assay. CHO-KCNK3 thallium flux, FluxOR fluorescence; 0% buffer, 100% carvedilol maximal block. shares compounds with KCNK3 block. AID 651638. 2,400 tested, 99% active. ratio percent of control, % at 10 µM;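 active means ratio percent of control, averaged over triplicates, above buffer control mean plus 5 SD, cut at about 64% in these data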;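 further: ratio is the fluorescence rise from min to max over baseline after thallium stimulus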
KCNK3 noninduced = activity in cells without induced KCNK3 expression; shares compounds with KCNK3 block; non-induced KCNK3 parental cells, FluxOR thallium flux; active compounds read low; thallium flux ratio (lower = more inhibition) at 10 µM; 2,400 tested, 40% active; AID 651747;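 active means thallium flux ratio, averaged over three wells, more than 5 SD below the buffer control mean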;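 further: host cells are CHO cells without KCNK3 induction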
Numbers stand for hits; – = inactive; · = no result given.

SMILES	KCNK9 block	KCNK3 block	Cl transport mod	hERG rescue	KCNQ1 pot	KCNQ1 block	KCNK9 block conf	Kir21 sel	KCNK9 uninduced	KCNK3 confirm	KCNK3 noninduced
COc1ccc(OC)c(-c2nn(-c3ccccc3)cc2C(=O)N2CCc3ccccc3C2)c1	·	–	·	·	·	·	·	·	·	·	·
CC(Oc1ccc(-c2ccccc2)c(F)c1)c1ccn(S(=O)(=O)c2ccc(F)cc2)n1 (stereo not drawn)	-10	-12	·	–	–	–	57%	–	42%	106	–
COC(=O)c1c(C(=O)OC)c(-c2ccc(Cl)c(Cl)c2)n2c1CCC2	-8.2	–	–	–	–	–	32%	–	32%	92	–
COc1cccc(OC)c1C(=O)NCCOc1cc(C)cc(C)c1	–	–	·	–	–	–	·	·	·	·	·
Cc1[nH]c2ccccc2c1CCN(Cc1cccs1)C(=S)Nc1ccccc1	-8.2	–	–	–	–	–	34%	–	31%	·	·
COC(=O)C(C)Oc1cc(OC(C)C(=O)OC)c2c(C)c(Cl)c(=O)oc2c1 (stereo not drawn)	–	–	–	–	–	–	–	–	–	·	·
O=C(OCCNc1nc(-c2ccccc2)nc2ccccc12)c1cccnc1	–	–	–	–	–	–	·	·	·	·	·
O=C(NCc1ccco1)C1CCN(c2ccc(S(=O)(=O)N3CCOCC3)cc2[N+](=O)[O-])CC1	-9.3	–	–	–	–	–	–	–	–	·	·
Cc1cc(C)c(S(=O)(=O)N2CCCC2)c(C)c1	–	–	·	–	–	–	·	·	·	·	·
COc1ccc(C(C)=O)cc1COC(=O)c1cc2ccccc2cc1O	-15	-13	·	–	–	–	32%	–	29%	109	–
CC(=O)Nc1cccc(NC(=O)CSc2nccn2Cc2ccccc2)c1	–	–	·	–	–	–	·	·	·	·	·
CCC(C(=O)O/N=C(\N)c1cccc(C)c1)c1ccccc1 (stereo not drawn)	-9.3	-15	–	–	–	–	34%	–	24%	127	0.15
CC(Cc1cccs1)NC(=O)Nc1ccc(Cl)c(Cl)c1 (stereo not drawn)	-16	-13	–	–	–	–	62%	–	42%	110	0.16
CSC(=NC#N)N1CCN(C(c2ccccc2)c2ccccc2)CC1	-9.8	–	·	–	–	–	39%	–	35%	123	–
CCc1ccc(-c2cc(C)no2)cc1S(=O)(=O)N1CCC(C)CC1	-9.3	-10	·	–	–	–	–	–	46%	102	–
O=C(CN1CCN(S(=O)(=O)c2cccc(F)c2)CC1)Nc1ccnn1C1CCCC1	·	–	·	·	·	·	·	·	·	·	·
COc1cc(/C=N/NC(=O)c2ccccn2)ccc1OC(=O)c1cccs1	–	–	·	–	–	–	·	·	·	·	·
O=c1c2c(-c3cccs3)csc2ncn1-c1ccc(Br)cc1	–	–	–	–	–	–	·	·	·	·	·
O=S(=O)(c1ccccc1)N1CCN(Cc2ccc(Cl)cc2)CC1	–	–	·	–	–	–	–	–	–	·	·
O=C(O)Cn1c(=O)c2c3c(sc2n(Cc2ccccc2)c1=O)CCCC3	–	–	·	–	–	–	·	·	·	·	·
CCN(CC)C(=O)Oc1ccc2oc(=O)cc(-c3cc4cccc(OC)c4o3)c2c1	-18	-10	·	–	–	–	80%	–	34%	104	–
Cc1ccc(-c2ccc(=O)n(Cc3c(F)cccc3Cl)n2)cc1	–	–	·	–	–	–	·	·	·	·	·
CN(C)S(=O)(=O)c1ccc(N2CCCC2)c(C(=O)Nc2ccccc2OC(F)F)c1	–	–	–	–	–	–	–	–	–	·	·
CCOC(=O)N1CCc2c(sc3c2c(=O)n(Cc2ccccc2)c(=O)n3Cc2ccccc2F)C1	–	–	–	–	–	–	–	–	–	·	·
O=S(=O)(Nc1ccc(-c2nc3ccccc3o2)cc1)c1ccccc1	–	–	–	–	–	–	·	·	·	·	·
SMILES	KCNK9 block	KCNK3 block	Cl transport mod	hERG rescue	KCNQ1 pot	KCNQ1 block	KCNK9 block conf	Kir21 sel	KCNK9 uninduced	KCNK3 confirm	KCNK3 noninduced
Brc1ccc(CNc2cc3c(cc2Br)OCCO3)cc1	-9.1	–	–	–	–	–	28%	–	42%	103	–
O=S(=O)(NC1CCCCC1N1CCN(c2cccc(Cl)c2)CC1)c1ccccc1 (stereo not drawn)	-13	-10	·	–	–	–	57%	–	42%	107	–
Cc1ccc2c(c1)N(CC(=O)NC(C)CCc1ccccc1)C(=O)c1cccnc1O2 (stereo not drawn)	–	–	·	–	–	–	·	·	·	·	·
O=C(Nc1nc(-c2ccc(Cl)s2)cs1)c1cccs1	-9.2	-8.9	–	–	–	–	–	–	32%	97	–
Cc1nc(N2CCC(C)CC2)c2c(C)c(C(=O)Nc3cccc(C(F)(F)F)c3)sc2n1	–	-9.4	–	–	–	13	–	–	30%	126	0.13
Cc1cc(Br)ccc1NC(=O)CN(C)Cc1cccs1	-12	-9	·	–	–	–	43%	–	28%	100	–
CCCCCCNC(=O)CC(c1ccccc1)c1cc(Br)ccc1O (stereo not drawn)	-11	-9.8	–	–	–	–	51%	–	32%	119	0.15
O=C(CSc1ncc(C(F)(F)F)cc1Cl)N1CCN(S(=O)(=O)c2ccc(Cl)cc2)CC1	–	–	–	–	–	–	–	–	–	·	·
O=C(NCc1ccccc1)C1=C[C@H](c2ccc3c(c2)OCO3)C[C@H](OCCCCO)O1	–	–	–	–	–	–	–	–	–	·	·
CN(C)S(=O)(=O)c1ccc(Cl)c(NC(=O)CSc2nnnn2-c2ccc(O)cc2)c1	-12	-9	–	–	–	–	50%	–	28%	96	–
CC1CN(S(=O)(=O)c2ccc(C(=O)Nc3nnc(-c4ccccn4)o3)cc2)CC(C)O1 (stereo not drawn)	–	–	–	–	–	–	·	·	·	·	·
O=S1(=O)C=C(Oc2ccc3ccccc3c2)c2ccccc21	-9.6	-9.7	–	–	–	–	40%	–	42%	107	–
COc1ccc(NC(=O)CSc2nnc(-c3ccncc3)o2)c([N+](=O)[O-])c1	–	–	·	–	–	–	·	·	·	·	·
Cc1ccc(C)c(Nc2cc(C)nc(-c3ccccc3O)n2)c1	-9.4	-11	·	–	–	–	49%	–	40%	125	0.12
O=[N+]([O-])c1c(C(Cl)Cl)nn(-c2ccc(Cl)cc2)c1N1CCCCC1	–	–	–	–	–	–	–	–	–	·	·
NS(=O)(=O)c1ccc(CCNC(=O)COC(=O)c2ccc([N+](=O)[O-])o2)cc1	·	–	·	·	·	·	·	·	·	·	·
CCCCC(C(=O)NC1CCCC1)N(Cc1ccco1)C(=O)Cn1nnc(-c2ccc(F)cc2)n1 (stereo not drawn)	-22	-12	–	–	–	–	54%	–	37%	92	–
